Source: PubChem BioAssay
CHOP inhibitor: inhibitors of CHOP promoter induction, primary screen, cell-based, unfolded protein response, luciferase reporter. CHO-K1 CHOP-promoter luciferase, tunicamycin-induced, 15-18 h. inhibition, % at 10 µM. 220,000 tested, 3.8% active. AID 2732, 2010;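 active means compounds that reduced the stress-induced luciferase reporter signal by more than about 70% of percent inhibition, limit read from the data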;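 further: 0% = tunicamycin plus vehicle and 100% = wells without tunicamycin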
WT yeast gro inh: growth inhibition of WT strain, primary screen, mitochondrial fusion inhibitor project, WT and mutant strains, chemical genetic. mitochondrial fusion phenotypic screen. inhibition, % at 10 µM. 190,000 tested, 2.1% active; in the data active means inhibition above about 58%; tested in S. cerevisiae
MPTP inh: mitochondrial permeability transition pore inhibitors, primary screen, biochemical, isolated mouse mitochondria, absorbance; Ca2+ swelling absorbance, 30 min; inhibition, % at 10 µM; 360,000 tested, 1.4% active; AID 602449, 2012;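 active means inhibition of 50% or more, scaled per plate between neutral and stimulator controls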;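 further: 0% = DMSO wells given calcium and 100% = 1 mM EGTA wells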
Tb MetRS inh: T. brucei MetRS inhibitors, primary screen, biochemical, luminescence | purified T. brucei MetRS, ATP depletion, Kinase-Glo luminescence | inhibition, % at 11.9 µM | 360,000 tested, 0.4% active | AID 624268, 2012;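 active means inhibition above a per-plate cutoff of the control wells' mean inhibition plus 3 SD, cut at about 5.5% in these data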;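 further: 0% = DMSO wells median and 100% = median of wells with control inhibitor compound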
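Material: parasite MetRS enzyme / Replication: singlicate, one well per compound / Signal: luminescence of leftover ATP / Schedule: 2 h aminoacylation at 25 °C after 15 min preincubation / Medium: HEPES-MgCl2-KCl buffer plus DTT, spermine, BSA, pyrophosphatase / Doses: 11.9 µM single point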
NR3A LBD binder: binders of NR3A ligand-binding domain, primary screen, biophysical, differential scanning fluorimetry, uHTS; Glutamate receptor ionotropic, NMDA 3A (GRIN3A) ligand-binding domain; NR3A LBD differential scanning fluorimetry, Tm shift; 0% = protein alone, 100% = glycine-bound protein; Tm shift relative to glycine control, % at 25 µM; 340,000 tested, 2.5% active;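 active means melting temperature shift of at least 10% of the positive control shift, at one fixed dose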
EBV gp42 block: Epstein-Barr virus gp42 inhibitors, primary screen, biochemical, uHTS, fluorescence polarization; 220,000 tested, 0.42% active; inhibition, % (tested at 21.74 µM); Fluorescence polarization binding assay, mP read-out; Glycoprotein 42 (Epstein-Barr virus (strain AG876)), Q1HVG2; in the data active means inhibition above about 50%
Target sequence (Q1HVG2 whole entry, looked up): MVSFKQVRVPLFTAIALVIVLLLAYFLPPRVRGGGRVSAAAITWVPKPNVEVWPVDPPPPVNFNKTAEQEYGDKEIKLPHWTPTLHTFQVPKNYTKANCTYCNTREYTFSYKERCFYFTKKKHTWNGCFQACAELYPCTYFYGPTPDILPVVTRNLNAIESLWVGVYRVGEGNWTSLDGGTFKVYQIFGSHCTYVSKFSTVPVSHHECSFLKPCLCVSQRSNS
The depositor's hits bear a star; x = no result given. Compounds with a hit are over-represented: about 6.4% of the library has one in this group of screens.

SMILES	CHOP inhibitor	WT yeast gro inh	MPTP inh	Tb MetRS inh	NR3A LBD binder	EBV gp42 block
CC(=O)Nc1ccc(S(=O)(=O)N2CCSC2c2ccc(Cl)cc2)cc1 (stereo not given)	25.3	78.0*	-0.6	-0.5	-5.8	9.1
CCN(CC)CCCC(C)NC(=O)c1ccc(C(F)(F)F)cc1 (stereo not given)	10.8	0.3	-1.5	-0.2	-0.9	-22.2
CC(C)c1ccc(NC(=O)c2ccc(NC3=NC4CS(=O)(=O)CC4S3)cc2)cc1 (stereo not given)	x	x	-2.4	0.3	16.4*	x
O=C(c1cc(COc2ccc3ncccc3c2)on1)N1CCCC(O)C1 (stereo not given)	28.8	3.1	1.6	-0.1	-0.2	7.5
CN(Cc1cccs1)c1nc(-c2cccnc2)nc2ccccc12	16.7	64.3*	3.2	-0.4	2.3	-16.2
O=S(=O)(c1ccc(Br)cc1)N1CCN(c2ccc3nnc(-c4ccccc4)n3n2)CC1	79.8*	12.2	1.1	-0.6	1.7	-4.2
Cc1cccc2c(=O)cc(C)n(Cc3ccccc3)c12	31.3	17.7	1.5	-2.0	12.5*	-9.9
COc1ccc(C)cc1N(C(=O)COc1cccc(F)c1)c1nc2ccccc2s1	7.3	35.9	1.0	-0.5	-0.4	-25.7
COc1cc(-n2c(N)c(C(=O)NCc3ccco3)c3nc4ccccc4nc32)cc(OC)c1OC	23.0	-7.4	2.0	-1.1	-1.4	-6.9
CCCCN(CC)C(=O)c1cc2cc3ccc(Cl)cc3nc2o1	x	x	2.6	-0.9	19.3*	x
Cc1ccc(NC(=O)c2ccc(-n3cccn3)c([N+](=O)[O-])c2)cc1C	-11.0	0.4	8.7	1.3	13.3*	-9.6
COc1cc2nc(N3CCN(C(=O)OCc4ccccc4)C(C(=O)NC(C)(C)C)C3)nc(N)c2cc1OC (stereo not given)	10.3	x	x	x	x	x
Cc1cccc(NC(=O)c2cc(S(=O)(=O)N3CCCC3)cn2C)c1	x	x	1.7	0.3	2.6	x
CCc1ccc2[nH]c(=O)c(CN(Cc3ccccc3)Cc3nnnn3Cc3ccco3)cc2c1	73.4*	12.1	-1.9	-0.4	-4.5	-15.6
O=C(C1=C[C@H](c2ccc3c(c2)OCO3)C[C@H](OCc2ccc(CO)cc2)O1)N1CCN(Cc2ccc3c(c2)OCO3)CC1	37.2	48.0	0.6	0.3	-3.2	-3.3
Cc1ccc(C(=O)N/N=C2\SCC(=O)N2c2cc(C)ccc2C)cc1	75.3*	2.0	-0.3	0.1	2.3	-6.3
COc1ccccc1CNC(=O)C1CCCN(S(=O)(=O)c2cnc[nH]2)C1 (stereo not given)	-9.1	-5.1	-0.1	-0.6	-1.2	-14.3
CC[C@@H]1CC=C[C@H]2[C@H]1C(=O)N(Cc1ccccc1)[C@H]2c1ccc(C(F)(F)F)cc1	38.0	x	-0.4	-0.4	11.5*	1.3
Cc1ccc(-n2c(COc3cccc(C)c3)n[nH]c2=S)cc1	7.6	57.0	-0.5	-1.2	-0.6	-15.9
CCN(CC)c1ccc(/C=C2/C(=O)N(c3ccc([N+](=O)[O-])cc3)N=C2N2CCOCC2)cc1	-25.1	-9.3	x	x	x	-9.6
CCn1c2c(c3cc(OCC(C)C)ccc31)CCCC2=O	-8.7	32.7	5.6	-0.1	1.5	-13.5
Cc1oc(-c2cccc3ccccc23)nc1CN1CCN(c2ncnc3ccccc23)CC1	82.4*	62.7*	6.2	-0.4	-3.4	-8.0
Cc1nc(Nc2ccccc2)c2oc3ccc(Cl)cc3c2n1	x	x	0.7	-0.6	16.1*	x
Oc1ccc(Cl)cc1-c1cc(-c2ccco2)[nH]n1	44.5	4.7	0.3	-0.2	11.1*	-18.7
COc1cc(C=C2C(=O)c3ccccc3C2=O)ccc1O	8.0	x	4.6	-1.4	-0.4	-17.0
SMILES	CHOP inhibitor	WT yeast gro inh	MPTP inh	Tb MetRS inh	NR3A LBD binder	EBV gp42 block
CC(C)COc1ccc(-c2nn(-c3ccccc3)cc2C(=O)Nc2nccs2)cc1	11.4	22.3	3.0	0.0	10.4*	-1.8
FC(F)(F)c1cc(-c2ccccc2)nc(NC2CCCC2)n1	66.7	86.0*	1.6	-0.4	1.9	-13.1
Cc1ccc(-c2nc(C#N)c(N3CCCCC3)o2)cc1	67.8	13.2	0.0	0.7	1.4	-2.5
CCOP(=O)(CN(CC)C(=O)c1ccccc1Br)OCC	15.7	x	-2.9	1.6	0.8	-4.3
CCOC(=O)c1cnn(-c2cc(C)c3ccccc3n2)c1N	46.7	8.0	-1.9	-0.2	3.8	6.1
CCOc1ccc(NC(=O)C2CC(=O)N(CC)C(=Nc3ccc4c(c3)OCO4)S2)cc1 (stereo not given)	71.6*	15.8	1.2	0.0	-8.7	-6.1
CCC(=O)Nc1ccc(NC(=S)NC(=O)/C=C/c2ccccc2)cc1	91.7*	-8.5	-2.5	-1.2	14.7*	-10.7
O=C(c1cc(-c2ccncc2)nc2ccccc12)N1CCN(c2ccccc2O)CC1	x	x	0.4	-0.2	1.6	x
NC(=O)c1ccsc1NC(=O)c1ccc2c(c1)CCCC2	33.4	69.7*	0.7	-1.5	-3.4	13.9
O=C(CSc1nc(-c2ccccc2)cc(=O)[nH]1)NCc1ccc2c(c1)OCO2	36.7	-15.1	-1.8	-1.3	1.6	0.3
COC(=O)c1cccc(NC(=S)NCCC2=CCCCC2)c1	63.4	1.1	5.4	-1.0	-8.4	-1.8
CC1CCN(c2ccccc2NC(=S)NC(=O)C(C)(C)C)CC1	-27.1	78.0*	3.7	0.2	0.4	6.6
c1coc(Cn2c(SCc3nc4ccccc4[nH]3)nnc2-c2cnccn2)c1	6.5	5.0	0.8	1.6	-3.4	22.3
CC(C)OCCCNC(=O)Cn1ccc2cc(S(=O)(=O)N3CCCCCC3)ccc21	x	x	-1.6	-0.7	1.6	x
Cc1c(Br)c([N+](=O)[O-])nn1C(C)C(=O)NCC1CCCO1 (stereo not given)	-1.6	1.1	0.3	-0.9	-0.7	2.5
COc1cc(/C=N/Nc2snc(SC)c2C#N)ccc1O	-97.0	-0.9	2.3	0.1	19.7*	-9.9
COc1ccc(C(C)=O)cc1CSc1nc2ccccc2c(=O)n1-c1ccccc1	36.1	32.8	0.7	0.2	3.3	-4.0
CCc1ccc(OCC(=O)NCc2ccco2)c(Br)c1	-7.1	3.8	0.9	-1.1	1.9	-15.5
Cc1ccc(NC(=O)C(c2ccccc2)N(C)C)cc1Cl (stereo not given)	-11.3	13.5	11.3	-0.6	-1.0	-15.1
O=C(Nc1nc(-c2ccc(Cl)s2)cs1)c1cccs1	62.0	71.7	12.7	0.2	16.9*	-9.4
Cc1cc(C)c2cc(CN(Cc3ccc4c(c3)OCO4)Cc3nnnn3Cc3ccco3)c(=O)[nH]c2c1	71.4*	8.7	-6.7	0.5	-0.7	-2.0
Cc1[nH]n(-c2ccccc2)c(=O)c1/C=N/Nc1nncc(-c2ccccc2)n1	77.1*	-3.7	3.4	-0.3	-23.4	-5.4
COc1ccc(-c2csc3ncnc(N4CCN(S(=O)(=O)c5cccs5)CC4)c23)cc1	x	x	0.4	-0.2	-1.1	x
COc1cc(NC(=O)COc2ccccc2Cl)ccc1NC(=O)c1cccs1	x	x	1.6	-1.5	-7.6	x
